In PMC8525972 (mAbs, 2021):

What was measured:
human IgG [1] = experiment: Fluorescence polarization mix-and-read assay, human IgG titration; format: binding; settings: 50 nM probe, human IgG 0 to 2.5 g/L
Procedure, shortened: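 Fluorescein-labelled probes (Fc-III peptide, protein G, peptide-H) at 50 nM mixed with human IgG at 0–2.5 g/L in PBS. Polarisation read immediately at Ex 485/Em 535 nm. mP is (I∥ − I⊥)/(I∥ + I⊥) × 1000. Curves fitted with a 4-parameter logistic.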

human IgG [2] = experiment: Fluorescence intensity mix-and-read assay, human IgG titration; format: binding
Procedure, shortened: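 Human IgG (0–2.5 g/L) diluted in PBS and mixed 1:1 with fluorescein-Ahx-labelled Fc-III peptide probe in PBS; probe tested at 25–500 nM, and at 50 nM and 2000 nM for linear quantitation. Plate read immediately, intensity at Ex 485/Em 535 nm. Normalised intensity is the fold change over probe alone without IgG.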

[3] = Fluorescence intensity of probe with hydroxypropyl-β-cyclodextrin; format: physicochemical; settings: 50 nM probe; increasing HP-β-cyclodextrin
polyclonal human IgG [4] = experiment: Fluorescence polarization, human IgG in CHO cell culture fluid; format: binding; settings: 100 nM probe in CHO-CCF
polyclonal human IgG [5] = experiment: Fluorescence intensity, human IgG in CHO cell culture fluid; format: binding
Procedure, shortened: (§1)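 CHO-S cells grown in CD CHO medium with 4 mM L-glutamine to 3.31 × 10^6 cells/mL at 96.1% viability. Fluid clarified by 8000×g for 30 min, then 0.2 µm filtration. Antibody spiked into this fluid and mixed 1:1 with 100 nM Fc-III probe in PBS; read immediately at Ex 485/Em 535 nm. Detection limit is signal above blank + 3 StdDev of blank.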

[6] = target: adalimumab biosimilar IgG1 (Homo sapiens, UniProt P01857); experiment: Fluorescence intensity, adalimumab biosimilar in CHO cell culture fluid; format: binding
Procedure, shortened: as §1

murine-IgG1 = experiment: Fluorescence intensity, murine IgG1 in CHO cell culture fluid; format: binding
Procedure, shortened: as §1

IgG [7] = settings: cited from earlier work
human IgG [8] = settings: ref [40],[41]; cited from earlier work
murine IgG1 = settings: ref [41]; cited from earlier work
human-IgG = experiment: SpA competition with Fc-III probe/human IgG mixture, fluorescence intensity; format: binding; settings: IgG 0.005 g/L (30 nM), Fc-III probe 50 nM, 120 min
Procedure, shortened: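 Unlabelled SpA serially diluted in PBS and added at 0.02 nM–1 µM final to human IgG (33 nM, 0.005 g/L) plus Fc-III probe (50 nM). PBS alone served as negative control. Incubated 120 min for equilibration, then fluorescence intensity read at Ex 485/Em 535 nm.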

IgG [9] = settings: ref [16],[17]; cited from earlier work

adalimumab biosimilar IgG1, sequence (P01857 1-330 isoform P01857-1, other chains not shown): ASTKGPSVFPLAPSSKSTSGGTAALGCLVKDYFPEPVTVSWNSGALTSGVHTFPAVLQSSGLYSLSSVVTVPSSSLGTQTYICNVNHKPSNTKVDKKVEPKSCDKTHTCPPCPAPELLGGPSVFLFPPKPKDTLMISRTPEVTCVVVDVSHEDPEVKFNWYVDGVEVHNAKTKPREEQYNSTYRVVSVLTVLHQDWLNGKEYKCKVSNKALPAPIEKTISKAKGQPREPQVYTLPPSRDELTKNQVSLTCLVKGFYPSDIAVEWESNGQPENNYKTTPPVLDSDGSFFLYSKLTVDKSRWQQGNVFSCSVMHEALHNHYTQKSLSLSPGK

Fluorescein-Ahx-DCAWHLGELVWCT-NH2 (disulfide) [Fc-III probe]
Polarization dynamic range, difference between bound and free probe (Δ mP) (human IgG [1]; 96-well plate, Ex 485 nm/Em 535 nm): 260 mP
Lowest IgG concentration required to produce half-maximal response (human IgG [1]; fluorescence polarization): 0.001 g/L
Fold increase in fluorescence intensity at lowest IgG concentration (human IgG [2]; 25 nM probe, 0.00025 g/L IgG): 1.16 fold
Linear quantitation range (IgG concentration) (human IgG [2]; 2000 nM Fc-III probe, listed as fluorescein labeled Fc-III): 0.025 to 0.1 g/L
Fluorescence intensity increase on addition of HPβCD [3]: 2.1 fold
Polarization changes, human IgG versus adalimumab biosimilar (polyclonal human IgG [4]): nearly identical fluorescence polarization changes
Fluorescence intensity increase (polyclonal human IgG [5]; 100 nM probe in CHO-CCF, 2.5 g/L human IgG): ~ 1.8 fold
Limit of detection compared with HPLC or ELISA (polyclonal human IgG [5]; IgG in CHO-CCF): comparable to those of HPLC or ELISA
Limit of detection by fluorescence intensity (polyclonal human IgG [5]; human IgG, 100 nM probe in CHO-CCF, signal > blank intensity + 3StdDev of blank): 0.00025 g/L
Fluorescence intensity increase ([6]; 100 nM probe in CHO-CCF, 2.5 g/L adalimumab (IgG1 mAb)): ~ 1.8 fold
Adalimumab biosimilar detected down to ([6]; CHO cell culture fluid, fluorescence intensity): 100 ng/mL
Detection limit (murine-IgG1; murine IgG1, 100 nM probe in CHO-CCF): 0.1 g/L
Detection limit for murine IgG1 relative to human IgG (murine-IgG1; murine IgG1 versus human IgG): 1000 times
Binding affinity for IgG, Fc-III versus SpG (IgG [7]): comparable binding affinity for IgG
Binding of human IgG (subtypes 1–4) to Fc-III relative to pure IgG1 (human IgG [8]): binds Fc-III less well than pure IgG1
Binding to murine IgG1 (murine IgG1): binds relatively poorly

SpA: unlabeled Staphylococcal protein A, competitor binding to the same location on Fc as Fc-III
Fluorescence intensity of Fc-III/IgG mixture with 500 nM SpA (human-IgG; 500 nM SpA): fell to that of free Fc-III probe
Effect of unlabeled SpA on emission intensity of IgG/Fc-III probe mixture (human-IgG; SpA 0.02 nM to 1 µM in PBS): markedly diminished

fluorescein-labeled protein A (SpA): fluorescein-labeled protein A, literature comparison
IgG binding-induced fluorescence enhancement of fluorescein-labeled protein A (IgG [9]): IgG binding-induced fluorescence enhancement
